Experimental findings from ChEMBL document CHEMBL4177580, “New 5-HT1A, 5HT2A and 5HT2C receptor ligands containing a picolinic nucleus: Synthesis, in vitro and in vivo pharmacological evaluation” (Bioorg Med Chem, 2017) are described below.

Data set [1] relates to Rattus norvegicus. Kind of data set: In-vivo 5-HT1A receptor agonist activity in Wistar rat assessed as induction of lower lip retraction by measuring lower lip retraction score at 0.3 mg/kg, ip dosed 15 mins before test (reference value: 0.0 +/- 0.0).
Data set [2] has as its system Mus musculus. Put plainly: Inhibition of 8-OH-DPAT-induced hypothermia in Swiss albino mouse at 0.1 mg/kg, ip measured after 120 mins post dose co-treated with 8-OH-DPAT. It is filed as functional, organism-based.
In data set [3] the test system is Rattus norvegicus. Put plainly: In-vivo 5-HT1A receptor antagonist activity in Wistar rat assessed as reduction in 8-OH-DPAT-stimulated induction of lower lip retraction by measuring lower lip retraction score at 0.3 mg/kg, ip dosed 15 mins before test (reference value: 2.875 +/- 0.08183).
In data set [4] the test system is Mus musculus. Put plainly: Antidepressant-like activity in Swiss albino mouse assessed as reduction in immobility time at 7.5 mg/kg, ip dosed 1 hr before test by forced swimming test. Format: functional, organism-based. In outline: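 Male Swiss albino mice (18–24 g), compound i.p. in 0.1% DMSO/0.5% methylcellulose 1 h pre-test. Porsolt swim: cylinder 25 cm high, 10 cm diameter, 10 cm water at 23–25°C, 6 min session; immobility scored over last 4 min. Blind observer; one-way ANOVA with Dunnett's; mean ± SEM.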

The target of data set [5] is T1, 5-hydroxytryptamine receptor 2C (Rattus norvegicus, UniProt P08909).
T1 sequence (P08909 whole entry): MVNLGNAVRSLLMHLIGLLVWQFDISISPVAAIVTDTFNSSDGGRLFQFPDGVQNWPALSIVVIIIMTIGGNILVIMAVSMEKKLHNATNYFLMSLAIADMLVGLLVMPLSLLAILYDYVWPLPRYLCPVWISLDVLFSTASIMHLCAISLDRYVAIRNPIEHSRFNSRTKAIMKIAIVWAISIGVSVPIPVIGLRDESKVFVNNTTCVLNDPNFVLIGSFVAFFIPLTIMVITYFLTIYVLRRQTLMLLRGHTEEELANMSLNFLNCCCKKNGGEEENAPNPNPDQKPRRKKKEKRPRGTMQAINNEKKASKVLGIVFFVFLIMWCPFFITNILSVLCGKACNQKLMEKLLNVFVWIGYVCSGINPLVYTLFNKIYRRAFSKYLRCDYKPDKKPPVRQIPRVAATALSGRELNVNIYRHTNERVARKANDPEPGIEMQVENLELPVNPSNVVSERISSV
Kind of data set: Displacement of [3H]mesulergine from serotonin 5-HT2C receptor in Sprague-Dawley rat brain cortex homogenates incubated for 15 mins by liquid scintillation spectrometry. A general note: Loss of bound radioactivity is the signal in a displacement assay; it reports binding, not function.

Data set [6] deals with Mus musculus. Put plainly: Anxiolytic-like activity in Swiss albino mouse assessed as increase in time spent in open arms at 3.75 to 15 mg/kg measured for 5 mins test period by elevated plus maze test. It is filed as functional, organism-based.
In data set [7] the target is 5-hydroxytryptamine receptor 2A (Rattus norvegicus, UniProt P14842). Put plainly: Displacement of [3H]ketanserin from serotonin 5-HT2A receptor in Sprague-Dawley rat brain cortex homogenates incubated for 15 mins by liquid scintillation spectrometry.
The test system of data set [8] is Mus musculus. Kind of data set: Antidepressant-like activity in Swiss albino mouse assessed as reduction in immobility time at 15 mg/kg, ip dosed 1 hr before test by forced swimming test. It is filed as functional, organism-based. In outline:
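Male Swiss albino mice (18-24 g). The reference drug was diluted in saline and given ip (10 ml/kg) 1 h before testing. Each mouse swam for 6 min in a cylinder (25 cm high, 10 cm diameter) holding 10 cm of water at 23-25°C. Immobility was timed over the last 4 min. Data are mean ± SEM, analysed by one-way ANOVA with Dunnett's test.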

The target of data set [9] is T2, 5-hydroxytryptamine receptor 1A (Rattus norvegicus, UniProt P19327).
T2 sequence (P19327 whole entry): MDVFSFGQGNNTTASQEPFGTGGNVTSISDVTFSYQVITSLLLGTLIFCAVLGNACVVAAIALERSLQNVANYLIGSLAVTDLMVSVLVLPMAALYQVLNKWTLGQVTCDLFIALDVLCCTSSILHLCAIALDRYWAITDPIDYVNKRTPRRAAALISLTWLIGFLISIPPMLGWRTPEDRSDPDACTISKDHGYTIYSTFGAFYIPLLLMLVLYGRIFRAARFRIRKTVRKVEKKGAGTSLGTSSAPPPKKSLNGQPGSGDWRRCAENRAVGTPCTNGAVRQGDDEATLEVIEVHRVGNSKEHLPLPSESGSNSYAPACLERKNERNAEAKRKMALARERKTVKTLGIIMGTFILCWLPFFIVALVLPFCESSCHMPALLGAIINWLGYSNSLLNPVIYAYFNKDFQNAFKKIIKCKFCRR
Put plainly: Displacement of [3H]-8-OH-DPAT from serotonin 5-HT1A receptor in Sprague-Dawley rat brain cortex homogenates incubated for 30 mins by liquid scintillation spectrometry.

The test system of data set [10] is Mus musculus. Put plainly: Toxicity in Swiss albino mouse assessed as reduction in spontaneous locomotor activity at 15 mg/kg, ip dosed 60 mins before test. It is filed as organism-based. The settings on record: in vivo, 1 h. In outline: (§1)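 Spontaneous locomotion: mice dosed i.p. 60 min before being placed individually in an actometer for 30 min. Distance travelled read at 6 and 30 min. Cages cleaned with 70% ethanol between animals. One-way ANOVA with Dunnett's; mean ± SEM of one experiment.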

Data set [11] relates to Rattus norvegicus. Kind of data set: In-vivo 5-HT1A receptor agonist activity in Wistar rat assessed as induction of lower lip retraction by measuring lower lip retraction score at 30 mg/kg, ip dosed 15 mins before test (reference value: 0.0 +/- 0.0).
Data set [12] relates to Mus musculus. Put plainly: Inhibition of 8-OH-DPAT-induced hypothermia in Swiss albino mouse at 30 mg/kg, ip measured after 120 mins post dose co-treated with 8-OH-DPAT. It is filed as functional, organism-based. In outline: (§2)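 Normothermic male Swiss mice; rectal thermistor readings over 180 min. Baseline is the mean of readings 60 and 30 min before dosing; readings at 30, 60, 90, 120 min post-injection; Δt = tf − ti. Test compounds i.p. (DMSO/methylcellulose); 8-OH-DPAT (5 mg/kg) and WAY 100635 (0.1 mg/kg) s.c. in water. Two-way ANOVA, Bonferroni.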

The subject of data set [13] is Mus musculus. Kind of data set: Toxicity in Swiss albino mouse assessed as effect on motor coordination at 3.75 to 15 mg/kg, ip dosed 60 mins before test by Chimney test. Particulars: in vivo, 1 h. Format: organism-based. The method in brief: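 Chimney test in male Swiss mice after i.p. dosing 60 min earlier: impairment defined as failure to climb backwards up a tube (3 cm inner diameter, 25 cm long) within 60 s. Animals pre-trained once daily for 3 days. One-way ANOVA with Dunnett's.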

Data set [14] relates to Mus musculus. Kind of data set: Toxicity in Swiss albino mouse assessed as reduction in spontaneous locomotor activity at 7.5 mg/kg, ip dosed 60 mins before test. Format: organism-based. The settings on record: in vivo, 1 h. In outline:
as §1

Data set [15] relates to Rattus norvegicus. Kind of data set: In-vivo 5-HT1A receptor agonist activity in Wistar rat assessed as induction of lower lip retraction by measuring lower lip retraction score at 1 mg/kg, ip dosed 15 mins before test co-treated with 0.3 mg/kg, ip WAY100635.
Data set [16] has as its system Mus musculus. Kind of data set: Induction of hypothermia in normothermic Swiss albino mouse assessed as reduction in body temperature at 30 mg/kg, ip measured after 120 mins post dose. It is filed as functional, organism-based. In outline:
as §2

Data set [17] has as its system Rattus norvegicus. Kind of data set: In-vivo 5-HT1A receptor antagonist activity in Wistar rat assessed as reduction in 8-OH-DPAT-stimulated induction of lower lip retraction by measuring lower lip retraction score at 30 mg/kg, ip dosed 15 mins before test (reference value: 2.875 +/- 0.08183).

Active and inactive are the calls of the source.

Chain of 5-hydroxytryptamine receptor 2A (P14842 whole entry): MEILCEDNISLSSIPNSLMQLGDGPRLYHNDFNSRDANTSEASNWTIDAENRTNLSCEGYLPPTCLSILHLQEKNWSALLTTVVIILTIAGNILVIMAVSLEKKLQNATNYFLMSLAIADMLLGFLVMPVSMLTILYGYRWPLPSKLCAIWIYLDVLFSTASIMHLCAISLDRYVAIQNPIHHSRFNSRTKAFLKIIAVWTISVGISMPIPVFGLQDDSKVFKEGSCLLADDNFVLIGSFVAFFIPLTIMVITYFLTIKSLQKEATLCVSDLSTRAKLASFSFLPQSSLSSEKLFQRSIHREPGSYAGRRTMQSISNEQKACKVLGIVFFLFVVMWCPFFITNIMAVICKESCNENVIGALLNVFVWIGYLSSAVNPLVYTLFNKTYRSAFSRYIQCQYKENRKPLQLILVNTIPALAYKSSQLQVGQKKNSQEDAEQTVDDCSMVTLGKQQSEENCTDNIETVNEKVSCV

As for `COc1ccccc1N1CCN(CCN(C(=O)C2CCCCC2)c2ccccn2)CC1` [WAY-100,635], the Activity_index in the data set with Rattus norvegicus [1] was 0; in the data set on Rattus norvegicus [3], 1.667. Besides, in the data set on Mus musculus [2], the inhibition result is “Active”.

With `O=C(NCCN1CCN(c2ncccn2)CC1)c1ccccn1`, the result with Mus musculus [4], with Mus musculus [6] and with Mus musculus [8] was Active. Besides, the Ki (as a rule, a measure of affinity in units of concentration, obtained from inhibition or displacement) was > 10 µM in [5], > 10 µM in data set [7] and 0.046 nM in [9]. In addition, the Activity entry in the data set on Mus musculus [10], with Mus musculus [13] and with Mus musculus [14] was “Non-Toxic” in each case. Besides, the Activity_index was determined as 2.714 in the data set with Rattus norvegicus [11] and 2 with Rattus norvegicus [17]. Moreover, the inhibition result in the data set with Mus musculus [12] was “Active”. Also, the result in the data set with Rattus norvegicus [15] and with Mus musculus [16] was inactive.
